Laboratory results published in ChEMBL document CHEMBL3352644, “Selenadiazole derivatives as potent thioredoxin reductase inhibitors that enhance the radiosensitivity of cancer cells” (Eur J Med Chem, 2014).
Activity calls are given as the source filed them. The rule behind the calls is not given here.

Columns and labels:
A-375 [1] = test: Cytotoxicity against human A375 cells pre-treated with 20 uM p38 inhibitor […] for 1 hr followed by 8 ug/mL compound exposure for 18 hrs by MTT assay; assay type: functional, cell-based
Procedure, shortened: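 A375 cells pretreated 1 h with 20 µM SP600125 (JNK) or SB203580 (p38), then exposed to compound at 8 µg/ml for 18 h. Viability by MTT (formazan in DMSO, 570 nm), expressed as % of control.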

A-375 [2] = test: Induction of cell morphological changes in human A375 cells pre-treated with 20 uM p38 inhibitor […] for 1 hr followed by 8 ug/mL compound exposure for 18 hrs; assay type: functional, cell-based
A-375 [3] = test: Induction of ROS generation in human A375 cells at 2 ug/mL […] by DCF and DHE dye based fluorescence assay; assay type: functional, cell-based
A-375 [4] = test: Induction of ROS generation in human A375 cells at 4 ug/mL […] by DCF and DHE dye based fluorescence assay; assay type: functional, cell-based
[5] = target: Thioredoxin reductase (Homo sapiens) (UniProt Q16881+Q9NNW7+Q86VQ6); test: Inhibition of TrxR antioxidant enzyme activity in human A375 cells at 2 ug/mL incubated for 6 hrs followed by irradiation with 8 Gy X-ray at 37 degC for 12 hrs by insulin reduction assay; assay type: cell-based; conditions: A-375
A-375 [6] = test: Reduction in Trx expression in human A375 cells at 2 ug/mL incubated for 6 hrs followed by irradiation with 8 Gy X-ray at 37 degC for 12 hrs by Western blotting method; assay type: functional, cell-based
A-375 [7] = test: Induction of cell shrinkage in human A375 cells incubated for 6 hrs followed by irradiation with 8 Gy X-ray at 37 degC for 12 hrs by microscopy; assay type: functional, cell-based
Procedure, shortened: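 A375 cells in DMEM with 10% FBS, 37 °C, 5% CO2. Pretreated with agent 6 h, then 0 or 8 Gy X-ray from a linear accelerator at 1.5 Gy/min, room temperature. Incubated a further 12 h; morphology imaged.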

A-375 [8] = test: Induction of cell morphological changes in human A375 cells incubated for 6 hrs followed by irradiation with 8 Gy X-ray at 37 degC for 12 hrs by microscopy; assay type: functional, cell-based
A-375 [9] = test: Induction of cell cycle arrest in human A375 cells assessed as accumulation at G1/G0 phase at 4 ug/mL incubated for 18 hrs by propidium iodide staining based flow cytometry (reference value: 48.9%); assay type: functional
Procedure, shortened: (§1)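 A375 cells treated at 10 or 4 µg/ml for 6 h, given 0 or 8 Gy X-ray, then 12 h more. Trypsinized, washed in PBS, fixed overnight in ice-cold 75% ethanol at −20 °C. Stained with propidium iodide, 30 min at 37 °C in the dark; DNA content and sub-G1 population read by flow cytometry.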

A-375 [10] = test: Induction of cell cycle arrest in human A375 cells assessed as accumulation at S phase at 4 ug/mL incubated for 18 hrs by propidium iodide staining based flow cytometry (reference value: 37.2%); assay type: functional; procedure, shortened: as §1
A-375 [11] = test: Induction of cell cycle arrest in human A375 cells assessed as accumulation at S phase at 4 ug/mL incubated for 6 hrs followed by irradiation with 8 Gy X-ray at 37 degC for 12 hrs by propidium iodide staining based flow cytometry (reference value: 7.9%); assay type: functional; procedure, shortened: as §1
A-375 [12] = test: Induction of apoptosis in human A375 cells assessed as caspase 8 activation at 2 ug/mL incubated for 18 hrs by fluorometric assay; assay type: functional, cell-based
Procedure, shortened: (§2)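 Cells seeded at 1 × 10⁶ per 10 cm dish and treated with 2 µg/ml alone or with 8 Gy X-ray for 18 h total. RIPA lysates clarified by spinning at 12,000 rpm for 5 min; 80 µg protein given Ac-DEVD-AMC (caspase-3), Ac-IETD-AMC (caspase-8) or Ac-LEHD-AMC (caspase-9). Incubated 2 h at 37 °C in the dark; fluorescence at 380/440 nm.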

A-375 [13] = test: Induction of apoptosis in human A375 cells assessed as caspase 8 activation at 2 ug/mL incubated for 6 hrs followed by irradiation with 8 Gy X-ray at 37 degC for 12 hrs by fluorometric assay; assay type: functional, cell-based; procedure, shortened: as §2
A-375 [14] = test: Induction of apoptosis in human A375 cells assessed as caspase 9 activation at 2 ug/mL incubated for 6 hrs followed by irradiation with 8 Gy X-ray at 37 degC for 12 hrs by fluorometric assay; assay type: functional, cell-based; procedure, shortened: as §2
A-375 [15] = test: Induction of apoptosis in human A375 cells assessed as caspase 3 activation at 2 ug/mL incubated for 18 hrs by Western blotting method; assay type: functional, cell-based
Procedure, shortened: (§3)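 A375 cells treated with 2 µg/ml alone or with 8 Gy X-ray (6 h pretreatment, then 12 h; 18 h total). RIPA lysates (50 µg protein) run on SDS-PAGE and immunoblotted for caspases and PARP cleavage. Reprobed for β-actin as loading control.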

A-375 [16] = test: Induction of apoptosis in human A375 cells assessed as caspase 9 activation at 2 ug/mL incubated for 18 hrs by Western blotting method; assay type: functional, cell-based; procedure, shortened: as §3
A-375 [17] = test: Induction of apoptosis in human A375 cells assessed as caspase 3 activation at 2 ug/mL incubated for 6 hrs followed by irradiation with 8 Gy X-ray at 37 degC for 12 hrs by Western blotting method; assay type: functional, cell-based; procedure, shortened: as §3
A-375 [18] = test: Induction of apoptosis in human A375 cells assessed as caspase 8 activation at 2 ug/mL incubated for 6 hrs followed by irradiation with 8 Gy X-ray at 37 degC for 12 hrs by Western blotting method; assay type: functional, cell-based; procedure, shortened: as §3
A-375 [19] = test: Reduction in Bcl-2 expression in human A375 cells at 4 ug/mL incubated for 18 hrs by Western blotting method; assay type: functional, cell-based
Procedure, shortened: (§4)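 A375 cells given […] for 6 h, then 0 or 8 Gy X-ray at 1.5 Gy/min and 12 h further culture. Lysis in ice-cold RIPA, pH 7.4, with protease and phosphatase inhibitors; protein by BCA. […] protein per lane on SDS-PAGE, transferred to nitrocellulose. Blocked in 5% milk/TBST. Primary 1:1000, 10 h, 4 °C; HRP secondary 1:2000, 1.5 h.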

A-375 [20] = test: Reduction in Bcl-2 expression in human A375 cells at 4 ug/mL incubated for 6 hrs followed by irradiation with 8 Gy X-ray at 37 degC for 12 hrs by Western blotting method; assay type: functional, cell-based; procedure, shortened: as §4
[21] = target: T1, MAP kinase p38 (Homo sapiens) (UniProt O15264+Q15759+Q16539+P53778); test: Induction of p38 phosphorylation in human A375 cells at 4 ug/mL incubated for 18 hrs by Western blotting method; assay type: cell-based; conditions: A-375; procedure, shortened: as §4
[22] = target: c-Jun N-terminal kinase, JNK (Homo sapiens) (UniProt P45983+P53779+P45984); test: Induction of JNK phosphorylation in human A375 cells at 4 ug/mL incubated for 6 hrs followed by irradiation with 8 Gy X-ray at 37 degC for 12 hrs by Western blotting method; assay type: cell-based; conditions: A-375
Procedure, shortened: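 A375 cells pretreated 6 h with compound at 4 µg/ml, given 0 or 8 Gy X-ray, then incubated 12 h more. Lysed in RIPA buffer, pH 7.4, with protease and phosphatase inhibitors; 50 µg protein run on SDS-PAGE and blotted to nitrocellulose. Blocked in 5% milk; primary antibodies 1:1000, 10 h at 4 °C; HRP secondary 1:2000.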

[23] = target: T1, MAP kinase p38 (Homo sapiens); test: Induction of p38 phosphorylation in human A375 cells at 4 ug/mL incubated for 6 hrs followed by irradiation with 8 Gy X-ray at 37 degC for 12 hrs by Western blotting method; assay type: cell-based; conditions: A-375; procedure, shortened: as §4

- inhibition [5]: Active
- Activity [21]: Active
- Activity [22]: Active
- Activity [23]: Active
SMILES: COc1cc(-c2nc3cc(-c4ccc5n[se]nc5c4)ccc3[nH]2)cc(OC)c1OC
- Activity (A-375 [1]): inactive
- Activity (A-375 [2]): inactive
- Activity (A-375 [3]): Active
- Activity (A-375 [4]): Active
- Activity (A-375 [6]): Active
- Activity (A-375 [7]): Active
- Activity (A-375 [8]): Active
- Activity (A-375 [9]): 21.6%
- Activity (A-375 [10]): 34%
- Activity (A-375 [11]): 30.6%
- Activity (A-375 [12]): Active
- Activity (A-375 [13]): Active
- Activity (A-375 [14]): Active
- Activity (A-375 [15]): Active
- Activity (A-375 [16]): Active
- Activity (A-375 [17]): Active
- Activity (A-375 [18]): Active
- Activity (A-375 [19]): Active
- Activity (A-375 [20]): Active
